Results on 5 compounds are retold here after ChEMBL document CHEMBL5247575 (J Med Chem, 2018).

In brackets after ≈: the same amount, converted by molar mass.

In assay [1] the test system is Acinetobacter baumannii. Description: Antibacterial activity against Acinetobacter baumannii PR476 producing OXA-24/40 by broth microdilution method. The format is functional.
In assay [2] the test system is Acinetobacter baumannii. Description: Antibacterial activity against Acinetobacter baumannii SL46 producing OXA-23/51 infected in sc dosed Swiss albino mouse administered 1 hr post infection and measured upto 7 days. The following applies: SL46, 168 h.
The subject of assay [3] is Acinetobacter baumannii. The experiment in a line: Antibacterial activity against Acinetobacter baumannii SL04 producing OXA-23/51 infected in Swiss mouse model of neutropenic lung infection.
Assay [4] deals with Acinetobacter baumannii. The experiment in a line: Antibacterial activity against ADC deleted Acinetobacter baumannii transfected with pWH1266 producing OXA-24/40 by broth microdilution method. The format is functional. (In broth dilution the organism is exposed to a series of concentrations in liquid medium.)
Assay [5] has as its system Acinetobacter baumannii. The experiment in a line: Antibacterial activity against Acinetobacter baumannii NCTC 13301 producing OXA-23/51 infected in sc dosed Swiss albino mouse administered 1 hr post infection and measured upto 7 days. The assay is classed as functional. The following applies: for ED90 / ED50: NCTC 13301, 168 h, time <= 7 day; for ED50: read-out: PD50. Put shortly: (§1)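 Peritonitis model: male and female Swiss albino mice infected intraperitoneally with 3.5×10^5 to 3×10^6 CFU/mouse in 5% hog gastric mucin (lethal to untreated mice within 24 h). […] Survival followed 7 days; PD50/PD90 by probit analysis.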

For the next assay, the system named is Escherichia coli. Description: Antibacterial activity against Escherichia coli DH10B transfected with pBC SK (-) OXA-48 by broth microdilution method. The format is functional.
Assay [6] relates to Klebsiella pneumoniae. Description: Antibacterial activity against Klebsiella pneumoniae 660/1568 producing KPC-3 by broth microdilution method. The assay is classed as functional.
The test system of assay [7] is Acinetobacter baumannii. The experiment in a line: Antibacterial activity against Acinetobacter baumannii NCTC 13303 producing OXA-26/51 infected in sc dosed Swiss albino mouse administered 1 hr post infection and measured upto 7 days. Conditions: NCTC 13303, 168 h; for ED50: read-out: PD50.
Assay [8] relates to Klebsiella pneumoniae. The experiment in a line: Antibacterial activity against Klebsiella pneumoniae 977/1916 producing KPC-3 by broth microdilution method. The assay is classed as functional.
Assay [9] has as its system Acinetobacter baumannii. Description: Antibacterial activity against Acinetobacter baumannii NCTC 13303 producing OXA-26/51 infected in sc dosed Swiss albino mouse administered 1 hr post infection and measured upto 7 days. The assay is classed as functional. Conditions: NCTC 13303, 168 h, time <= 7 day. Put shortly:
as §1

For assay [10], the system named is Acinetobacter baumannii. The experiment in a line: Antibacterial activity against Acinetobacter baumannii SL04 producing OXA-23/51 infected in Swiss mouse model of neutropenic lung infection assessed as reduction in log10CFU at 50 mg/kg.
The subject of assay [11] is Acinetobacter baumannii. Description: Antibacterial activity against Acinetobacter baumannii SL46 producing OXA-23/51 infected in sc dosed Swiss albino mouse administered 1 hr post infection and measured upto 7 days. The assay is classed as functional. Conditions: SL46, 168 h, time <= 7 day. Put shortly: as §1

The term MIC denotes the lowest concentration found to suppress growth. Lower therefore signals inhibition by little substance. With `C[C@@H](O)[C@H]1C(=O)N2C(C(=O)O)=C(S[C@@H]3CN[C@H](C(=O)N(C)C)C3)[C@H](C)[C@H]12` [MEROPENEM], the minimum inhibitory concentration (MIC) against Acinetobacter baumannii [1] is 0.25 µg/mL (≈ 0.652 µM); against Acinetobacter baumannii [3], 64 µg/mL (≈ 167 µM); against Acinetobacter baumannii [4], over 16 µg/mL; in the assay with Escherichia coli, 8 µg/mL (≈ 20.9 µM); against Klebsiella pneumoniae [6] it was 2 µg/mL (≈ 5.22 µM); against Klebsiella pneumoniae [8], 1 µg/mL (≈ 2.61 µM). Further, the ED90 in the assay on Acinetobacter baumannii [2] stood at 50 mg/kg; in the assay with Acinetobacter baumannii [5], 25 mg/kg; in the assay on Acinetobacter baumannii [7], 50 mg/kg. Moreover, the ED50 is 50 mg/kg with Acinetobacter baumannii [2] (read-out: PD50), 25 mg/kg with Acinetobacter baumannii [5] and 50 mg/kg in the assay on Acinetobacter baumannii [7].

Compound `CO/N=C(\C(=O)N[C@@H]1C(=O)N2C(C(=O)[O-])=C(C[N+]3(C)CCCC3)CS[C@H]12)c1csc(N)n1` yielded an MIC against Acinetobacter baumannii [1] of 1 µg/mL (≈ 2.08 µM). The ED90 in the assay with Acinetobacter baumannii [9] was 50 mg/kg; in the assay on Acinetobacter baumannii [5], over 100 mg/kg; in the assay with Acinetobacter baumannii [11], 50 mg/kg. Besides, the ED50 in the assay on Acinetobacter baumannii [9] (read-out: PD50) was 50 mg/kg; in the assay on Acinetobacter baumannii [5], over 100 mg/kg; in the assay on Acinetobacter baumannii [11] (read-out: PD50) it was 50 mg/kg. In addition, the Activity in the assay with Acinetobacter baumannii [10] worked out at 0.98 log10CFU.

Turning to `CN(C)c1cc(NC(=O)CNC(C)(C)C)c(O)c2c1C[C@H]1C[C@H]3[C@H](N(C)C)C(O)=C(C(N)=O)C(=O)[C@@]3(O)C(O)=C1C2=O` [TIGECYCLINE], in the assay on Acinetobacter baumannii [3], the MIC was found to be 4 µg/mL (≈ 6.83 µM). Further, in the assay with Acinetobacter baumannii [5], the ED90 is over 6.25 mg/kg and the ED50 is over 6.25 mg/kg. Moreover, in the assay on Acinetobacter baumannii [7], the ED90 was over 6.25 mg/kg and the ED50 is over 6.25 mg/kg.

In the assay with Acinetobacter baumannii [3], `C[C@@H](O)[C@H]1C(=O)N2C(C(=O)O)=C(SCCNC=N)C[C@H]12` [IMIPENEM ANHYDROUS] showed an MIC of 64 µg/mL (≈ 214 µM).

Take COLISTIN: in the assay on Acinetobacter baumannii [5] (time <= 7.0 day), the PD50 was found to be 16.6 mg/kg.
